Bioassay records: PubChem, Broad Institute
A selection: hits, their analogues and other compounds. The true share with any hit is near 3.5%.
Cneo AK release = causes C. neoformans cell lysis; adenylate kinase release luminescence, 4 h; normalised: neutral wells 0, clomiphene wells 100; lysis activity, % at 15 µM; hit rate 0.2% among 360,000; AID 651654;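 active = mean lysis activity across replicates of at least 80%, whatever share of replicates individually reach that level; inactive = mean lysis activity below 80%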
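Material: C. neoformans cells; Schedule: 4 h static compound exposure, 37 °C, read 1 h post-reagent; Measured by: adenylate kinase release luminescence; Read-out: signal increase indicating cell lysis; Controls: Clomiphene as positive lysis control.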
Wnt act = Wnt/beta-catenin pathway activation. Wnt/beta-catenin reporter cell assay, activator, plate reader. activation, % at 9.35 µM. hit rate 1.2% among 300,000; in the data active = activation above about 30%, passing the limit was not always enough;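 also: 0% = neutral control wells and 100% = positive control wells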
ERAP1 HTS inh = ERAP1 (human) enzyme inhibition; recombinant ERAP1, Leu-AMC fluorescence, 60 min; inhibition, % at 10.7 µM; hit rate 0.15% among 340,000; AID 652197;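 active = mean replicate inhibition of at least 30%, or all replicates individually reaching that 30% level; inactive = mean below 30% and not every replicate reaching it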;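 also: 0% = neutral control wells and 100% = L-leucinethiol positive control wells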
HIV Env fusion = blocks HIV Env-driven cell-cell fusion | HeLa-JRFL Env/CEM21 cell fusion, luciferase | inhibition, % at 12.3 µM | hit rate 1.1% among 360,000 | AID 651610;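 active = mean replicate inhibition score of at least 50 and every replicate individually at or above 50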;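 also: 0% = plate neutral controls and 100% = maraviroc near 300 nM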
MITF TRPM1 HTS = MITF TRPM1 promoter activation in melanoma cells | SK-MEL-5 TRPM1-promoter luciferase, 24 h; % of positive control, neutral wells = 0 | activation, % at 12.5 µM | AID 588334 | hit rate 0.75% among 300,000;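 active = mean activation of at least 80% with every replicate also reaching 80%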;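 also: 0% = neutral control wells and 100% = parthenolide positive control wells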
esBAF inh = inhibitors of esBAF chromatin remodeling in mouse ES cells; hit rate 2% among 350,000; Bmi1-luciferase knock-in reporter, 24 h; 100% = twice the neutral-well signal; reporter increase, % at 12.5 µM; in the data active = activation above about 40%;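 also: 0% = median of the plate's neutral control wells and 100% = double that signal; a rise in the Bmi1 reporter signal indicates esBAF inhibition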
Active calls of the source: *; [ ] = another dose, or the depositor's remark.

O=[N+]([O-])c1cc(C=NN2CCCCCC2)ccc1Cl was read as Wnt act 40*, ERAP1 HTS inh -1, HIV Env fusion -64, MITF TRPM1 HTS 49 and esBAF inh 74*.
For O=C(CSc1nnc(-c2cccnc2)o1)Nc1ccccc1F the results were Cneo AK release 0, Wnt act 40*, ERAP1 HTS inh -1, HIV Env fusion -274, MITF TRPM1 HTS 52 and esBAF inh 5.
Screening C[C@@H]1CN([C@H](C)CO)C(=O)c2cc(-c3ccc(C#N)cc3)cnc2O[C@@H]1CN(C)C(=O)Nc1ccc(F)cc1 returned Cneo AK release 83*, ERAP1 HTS inh 0, HIV Env fusion -9[16.7 µM] and esBAF inh -14.
`CCC(=O)N1CCN(c2ccc(-n3c(=O)ccc4cnc5ccc(-c6cnc7ccccc7c6)cc5c43)cc2C(F)(F)F)CC1` gave Wnt act -4 and HIV Env fusion 59*.
Screening O=C(C[C@H]1CC[C@H]2[C@@H](COC[C@@H](O)CN2C(=O)C2CC2)O1)NCc1ccccc1Cl returned Cneo AK release -2, ERAP1 HTS inh 1, HIV Env fusion -4[16.7 µM] and esBAF inh -2.
Screening CC(=O)c1ccc(-c2ccc([C@H]3[C@H]4C=CC[C@@H](C)[C@@H]4C(=O)N3Cc3ccccc3)c(F)c2)cc1 returned Cneo AK release -4, Wnt act 5, ERAP1 HTS inh 4, HIV Env fusion 16, MITF TRPM1 HTS 5 and esBAF inh 0.
Screening CSc1ccc(CN2CCC2(C)C(=O)Nc2cccc(NS(C)(=O)=O)c2)cc1 (stereo unspecified) returned Cneo AK release -1, Wnt act -4, ERAP1 HTS inh 2, HIV Env fusion 76* and esBAF inh 8.
Screening NCC[C@H]1CC[C@H](NC(=O)C2CCCC2)[C@@H](CO)O1 returned Cneo AK release -2, ERAP1 HTS inh -2, HIV Env fusion 24[16.7 µM] and esBAF inh -4.
Cn1cc(/C=C(\C#N)C(=O)Nc2ccccc2O)c2ccccc21 was read as Cneo AK release 1, MITF TRPM1 HTS 40 and esBAF inh 64*.
`O=C(NCc1ccccc1)C1=C[C@@H](c2ccccc2)C[C@@H](OCc2ccc(CO)cc2)O1` gave Cneo AK release -3, Wnt act 0, ERAP1 HTS inh 1, HIV Env fusion -31, MITF TRPM1 HTS -6 and esBAF inh 14.
Screening Cc1ccc(CSc2ccc(-c3ccco3)nn2)cc1 returned Cneo AK release -1, Wnt act 21, ERAP1 HTS inh -3, MITF TRPM1 HTS 50 and esBAF inh inconclusive.
For O=C(CCl)N=c1sccn1Cc1ccc(Cl)cc1Cl the results were Wnt act 0, ERAP1 HTS inh -1, HIV Env fusion 84* and MITF TRPM1 HTS -14.
COc1ccc(-c2cc(-c3ccc(C)cc3)n[nH]2)c(O)c1 was read as Cneo AK release -4, Wnt act 55*, ERAP1 HTS inh -4, HIV Env fusion -94, MITF TRPM1 HTS 68 and esBAF inh inconclusive.
For Cc1ccnc(NC(=O)Nc2cccc(F)c2)n1 the results were Wnt act 80*, ERAP1 HTS inh 14, HIV Env fusion -52, MITF TRPM1 HTS 28 and esBAF inh 13.
`CC(=O)Nc1ccc(-c2csc(Nc3cc(C)ccn3)n2)cc1` gave Cneo AK release -1, Wnt act 12, ERAP1 HTS inh -3, HIV Env fusion -24, MITF TRPM1 HTS -3 and esBAF inh inconclusive.
For C[C@@H]1CN([C@@H](C)CO)C(=O)c2cc(-c3ccc(C#N)cc3)cnc2O[C@@H]1CN(C)C(=O)CN(C)C the results were Cneo AK release 42, ERAP1 HTS inh -3, HIV Env fusion -6[16.7 µM] and esBAF inh 3.
`O=C(Nc1ccccc1)Nc1ccc2ncoc2c1` gave Wnt act 8, ERAP1 HTS inh -2, HIV Env fusion -4 and MITF TRPM1 HTS 14.
Screening O=C(NN1C(=O)C2C3c4ccccc4C(c4ccccc43)[C@@H]2C1=O)c1ccccc1 (stereo partly specified) returned Wnt act 30*, ERAP1 HTS inh -1, HIV Env fusion -17 and MITF TRPM1 HTS -7.
`CCC1CCCCN1C(=O)CSc1nnc(-c2cccc(Cl)c2)o1` (stereo unspecified) gave Cneo AK release -3, Wnt act 19, ERAP1 HTS inh -2, HIV Env fusion -46 and esBAF inh 50*.
C[C@H](CO)N1C[C@H](C)[C@@H](CN(C)S(=O)(=O)c2cn(C)cn2)OCCCC[C@H](C)Oc2ccc(NC(=O)Nc3ccccc3)cc2C1=O was read as Cneo AK release 1, ERAP1 HTS inh -3, HIV Env fusion -11[16.7 µM] and esBAF inh 4.
Screening CC(=O)N1[C@@H]2Cn3c(ccc(C4=CCCC4)c3=O)[C@H]1[C@@H](C(=O)NCC1CC1)[C@@H]2CO returned ERAP1 HTS inh -1.
COc1ccc(S(=O)(=O)Nc2ccc3c(c2)CC(=O)N([C@H](C)CO)C[C@H](C)[C@@H](CN(C)Cc2ccc(C(F)(F)F)cc2)O3)cc1 was read as Cneo AK release 0, ERAP1 HTS inh -1, HIV Env fusion 44[16.7 µM] and esBAF inh 8.
`CCCC#Cc1ccc([C@H]2[C@H]3CN(C(=O)c4ccccc4)CC(=O)N3[C@H]2CO)cc1` gave ERAP1 HTS inh 3.
O=c1c2ccccc2sn1-c1ccc(F)cc1 was read as Cneo AK release -1, Wnt act 15, ERAP1 HTS inh 52*, HIV Env fusion -28, MITF TRPM1 HTS -9 and esBAF inh 34.
